Laboratory results: PMC9055608 (RSC Advances, 2020)

What was measured:
SKBR3 = assay: MTT cell proliferation assay, SKBR3; type: cell-based, human; conditions: SKBR3, breast; MTT, 72 h
How it was run: (§1)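 ATCC lines grown in DMEM or RPMI-1640 with 10% heat-inactivated FBS and 1% penicillin/streptomycin at 37 °C, 5% CO2. Log-phase cells seeded at about 4000–5000/well and left to adhere 24 h. Sextuplicate wells, 72 h. MTT for 4 h, then DMSO and absorbance. IC50 taken from dose–response curves.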

N87 = assay: MTT cell proliferation assay, N87; type: cell-based, human; conditions: N87, stomach; MTT, 72 h
How it was run: as §1

SKMEL-28 = assay: MTT cell proliferation assay, SKMEL-28; type: cell-based, human; conditions: SKMEL-28, skin; MTT, 72 h
How it was run: as §1

SKOV3 = assay: MTT cell proliferation assay, SKOV3; type: cell-based, human; conditions: SKOV3, ovary; MTT, 72 h
How it was run: as §1

MDA-MB453 = assay: MTT cell proliferation assay, MDA-MB453; type: cell-based, human; conditions: MDA-MB453, breast; MTT, 72 h
How it was run: as §1

MCF-7 = assay: MTT cell proliferation assay, MCF-7; type: cell-based, human; conditions: MCF-7, breast; MTT, 72 h
How it was run: as §1

A-549 = assay: MTT cell proliferation assay, A-549; type: cell-based, human; conditions: A-549, lung; MTT, 72 h
How it was run: as §1

[1] = cisplatin; cited from earlier work
HT-29 = assay: MTT cell proliferation assay, HT-29; type: cell-based, human; conditions: HT-29, colon; MTT, 72 h
How it was run: as §1

A375 = assay: MTT cell proliferation assay, A375; type: cell-based, human; conditions: A375, melanoma; MTT, 72 h
How it was run: as §1

MDA-MB231 = assay: MTT cell proliferation assay, MDA-MB231; type: cell-based, human; conditions: MDA-MB231, breast; MTT, 72 h
How it was run: as §1

DU-145 = assay: MTT cell proliferation assay, DU-145; type: cell-based, human; conditions: DU-145, prostate; MTT, 72 h
How it was run: as §1

MCF-7 xenograft tumour [2] = assay: Drug efficacy in vivo, MCF-7 breast cancer model; set-up: species or system nude mice; conditions: positive control
[3] = Mouse weight during in vivo efficacy study; set-up: species or system nude mice; conditions: during the nine days of treatment
MCF-7 xenograft tumour [4] = assay: Pathological tissue sections; type: in vivo, nude mice; conditions: positive control group, cisplatin 5 mg kg^−1
How it was run: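 Tumour-bearing nude mice were anaesthetised and killed after the 9-day dosing. Heart, liver, spleen, lung, kidney, brain and tumour were fixed in 10% formalin, embedded in paraffin, cut into 4 μm sections and stained with haematoxylin–eosin.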

Calu-3 = assay: MTT cell proliferation assay, Calu-3; type: cell-based, human; conditions: Calu-3, lung; MTT, 72 h
How it was run: as §1

**Q.** What does the source list for `N.N.[Cl][Pt][Cl]` [Cisplatin, cis-platinum, reference compound]?
**A.** IC50 (SKBR3): 3.04 ± 0.17 µM; IC50 (N87): 8.35 ± 0.3 µM; IC50 (SKMEL-28): 12.9 ± 0.96 µM; IC50 (SKOV3): 4.15 ± 0.3 µM; IC50 (MDA-MB453): 15.4 ± 0.83 µM; IC50 (MCF-7): 11.2 ± 0.6 µM; IC50 (A-549): 3.03 ± 0.24 µM; AUC0→t [1]: 36 000 μg L^−1 h; CL [1]: 0.23 L·kg/h; IC50 (HT-29): 4.71 ± 0.17 µM; IC50 (A375): 5.28 ± 0.18 µM; IC50 (MDA-MB231): 12.8 ± 0.58 µM; IC50 (DU-145): 2820 ± 140 nM; Tumour weight (mean) (MCF-7 xenograft tumour [2]; group E, cisplatin 5 mg kg^−1 tail vein for 9 days): 299.53 ± 109.60; Inhibition rate (IR) determined as tumour weight (MCF-7 xenograft tumour [2]; cisplatin 5 mg kg^−1 for 9 days): 64.10%; mouse weight course (in words) [3]: obvious weight loss; tumour histopathology (MCF-7 xenograft tumour [4]): a large amount of tumour cell necrosis with nucleolysis; IC50 (Calu-3): 7.39 ± 0.25 µM
